A selection: hits, their analogues and other compounds. The true share with any hit is near 2.8%.
SR-BI DiI inh: mouse SR-BI HDL lipid transfer inhibition; Q61009; ldlA[mSR-BI] CHO cells, DiI-HDL uptake fluorescence, 3 h; inhibition, % at 12.5 µM; hit rate 0.96% among 320,000;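 active = mean replicate inhibition of at least 70% and a set share of replicates each scoring 70 or more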;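 note: 0% = median of neutral control wells and 100% = median of positive control wells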
SR-BI uptake up: enhances SR-BI lipid uptake from DiI-HDL; activation, % at 12.5 µM; AID 504775; CHO ldlA[mSR-BI] cells, DiI-HDL uptake fluorescence, 3 h; 100 = double the neutral-control signal; hit rate 0.096% among 320,000;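 active = mean replicate activation of at least 60% and every replicate at or above 60%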;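 note: 0% = median plate neutral-control signal and 100% = twice that signal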
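system = CHO ldlA[mSR-BI] cells, LDL receptor-null, SR-BI overexpressing | medium = Ham's F12 with 0.5% BSA, HEPES 25 mM, pH 7.4 | probe or stimulus = DiI-HDL 10 µg/mL | compound dosing = single-point compound dose | incubation = compound exposure 3 h, 37 °C | technique = DiI fluorescence, bottom read | read-out = cell-associated DiI fluorescence as measure of HDL uptake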
dFosB activator: mouse delta FosB homodimer activation; P13346; purified delta FosB, TAMRA-CDK5 oligo fluorescence polarization; percent of positive-control signal above neutral wells; activation, % at 25 µM; hit rate 0.99% among 340,000; AID 493131;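 active = mean activation above about 17%, with every replicate also reaching it, limit read from the data, passing the limit was not always enough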
Target sequence (P13346 whole entry, looked up): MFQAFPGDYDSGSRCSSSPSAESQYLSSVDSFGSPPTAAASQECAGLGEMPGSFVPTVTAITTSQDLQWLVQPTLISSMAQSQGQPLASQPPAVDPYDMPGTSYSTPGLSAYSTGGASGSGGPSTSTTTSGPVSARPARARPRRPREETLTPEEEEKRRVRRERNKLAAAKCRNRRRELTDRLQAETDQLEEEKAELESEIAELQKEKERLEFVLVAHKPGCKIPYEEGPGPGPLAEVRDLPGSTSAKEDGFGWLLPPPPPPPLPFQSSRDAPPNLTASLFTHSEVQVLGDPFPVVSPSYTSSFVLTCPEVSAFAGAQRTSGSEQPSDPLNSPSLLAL
CAL PDZ FP-1: blocks peptide binding to human CAL PDZ domain | purified CAL PDZ, TMR-peptide fluorescence polarization, 1 h | inhibition, % at 20 µM | hit rate 0.02% among 330,000 | AID 504414;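 active = highest replicate inhibition of at least 40%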;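 note: plate controls were DMSO neutral control wells for no effect and unlabeled competitor peptide control wells for full effect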
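Test system: purified CerCALP PDZ construct; Compound dosing: one concentration, 20 µM compound; Also added: TMR-labelled reporter peptide T*-PRC34 bound in PDZ groove; Read-out: inhibition from polarization loss; Controls: unlabelled peptide and DMSO controls; Signal: FP readout, S and P plane fluorescence; Incubation: 1 h at RT.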
CAL PDZ FP-2: blocks peptide binding to the human CAL PDZ domain; hit rate 0.92% among 300,000; AID 602252; purified CAL PDZ, TMR-peptide fluorescence polarization, 1 h; Q9HD26; inhibition, % at 24.9 µM;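 active = mean inhibition of at least 30% with at least half of replicates also reaching 30%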;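 note: 0% = DMSO neutral control and 100% = excess unlabeled competitor peptide PRC23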
* marks the source's active call; other numbers are inactive results; . = no result shown.

SMILES	SR-BI DiI inh	SR-BI uptake up	dFosB activator	CAL PDZ FP-1	CAL PDZ FP-2
c1ccc(CNc2ncnc3ccccc23)cc1	16.6	-16.6	-3.6	-0.2	-8.8
CCC(C)c1ccccc1NC(=O)COC(=O)c1ccc(N2CCCC2)c([N+](=O)[O-])c1 (centres undefined)	-4.4	4.4	2.4	-1.0	-3.6
O=C(C(c1ccccc1)c1ccccc1)N1CCN(Cc2ccccn2)CC1	-20.8	20.7	-1.0	-0.5	30.6*
O=C(Nc1ccc(N2CCN(C(=O)c3ccco3)CC2)cc1)c1cc(Br)ccc1Cl	62.7	-62.7	-4.4	-0.8	48.8*
Cc1cc(C(=O)Nc2ccc(N3CCCC3)c(Cl)c2)ccc1[N+](=O)[O-]	64.1	-64.1	-10.5	-1.2	-1.0
N=C1C(c2ccccc2)=C(O)CN1c1cccc(S(=O)(=O)N2CCCCC2)c1	.	.	-1.3	-2.3	0.2
CC(=O)NC(=S)Nc1cc(C(=O)O)ccc1Cl	-5.2	5.2	1.0	-0.7	116.3*
COCCCNCCCCOc1ccc(Br)cc1Cl	2.1	-2.1	-9.3	-0.8	9.6
Cc1nn(Cc2ccccc2Cl)c(C)c1NC(=O)c1cc(-c2ccc(F)cc2)on1	80.4*	-80.4	-13.4	-1.0	.
Nc1nnc(SCC(=O)Nc2cc(S(=O)(=O)N3CCOCC3)ccc2N2CCCC2)s1	3.9	.	-2.9	-2.5	67.5*
Cc1cc(C)c[n+](C(C)C(=O)c2ccc(Cl)cc2)c1 (centres undefined)	-9.0	9.0	-0.8	-0.1	-2.2
Cc1cc(Oc2ccc(=O)n(C)n2)nc(Oc2ccc(=O)n(C)n2)n1	-81.9	81.9*	-3.4	0.1	-2.2
O=C1CN(C(=O)COC(=O)c2cccs2)c2ccccc2N1	-21.9	21.9	-0.1	0.9	-2.7
COc1ccc(S(=O)(=O)N2CCOCC2)cc1NC(=O)CN1CCCCCC1	-2.4	2.4	0.6	31.9	35.6*
COc1cc(-n2c(=O)c3ccccc3n(Cc3cccnc3)c2=O)cc(OC)c1OC	-30.1	30.1	8.2	-0.2	-2.1
CC(NC(=O)c1ccc(Br)o1)c1ccc(-n2ccnc2)cc1 (centres undefined)	3.7	-3.7	-16.4	-0.6	35.4*
COc1ccc(CCn2c(=O)[nH]c3cc(C(=O)N4CCN(c5ccccn5)CC4)ccc3c2=O)cc1OC	80.6*	-80.6	1.2	-0.1	.
CCn1c(SCC(=O)N2CCc3ccccc32)nnc1-c1c[nH]c2ccccc12	61.5	-61.5	3.3	-0.4	2.7
COc1ccc(OC)c(NC(=O)c2cc(-c3cc(C)cc(C)c3O)n[nH]2)c1	77.4*	-77.4	12.0	-0.2	9.1
CCOc1ccc(-c2c(C(=O)N/N=C/c3ccc(C)cc3)nnn2-c2nonc2N)cc1	43.5	-43.5	33.5*	-0.4	-1.3
CCOc1cc(-c2nc(-c3ccccc3OC)no2)cc(OCC)c1OCC	80.3*	-80.3	-13.8	-2.0	0.7
O=C(CCCN1C(=O)c2ccccc2C1=O)NCCCn1ccnc1	-12.8	12.8	6.4	0.5	49.5*
O=C(NC1CCN(C(=O)c2ccccc2Br)CC1)c1ccccc1	1.6	-1.6	-5.1	-0.5	0.0
Cc1cc(C(=O)N/N=C/c2cc(Br)ccc2OC(=O)c2ccccc2Cl)n[nH]1	86.7*	-86.7	-16.2	-1.8	-0.6
CCC(=O)N1CCc2cc(S(=O)(=O)NCCC(=O)NC3CCCCCC3)ccc21	-16.4	16.4	-9.3	-0.6	-5.5
SMILES	SR-BI DiI inh	SR-BI uptake up	dFosB activator	CAL PDZ FP-1	CAL PDZ FP-2
Cc1oc(S(=O)(=O)N2CCCCC2)cc1NC(=O)Nc1ccc(F)cc1	17.9	-17.9	-2.1	-0.6	45.4*
Cc1ccc(-c2ccc(SCC(=O)c3ccccc3)nn2)cc1	21.5	-21.5	1.0	-1.7	-0.8
CCOc1cc(-c2nnc(-c3ccco3)o2)cc(OCC)c1OCC	77.1*	-77.1	-14.5	0.3	.
CCOC(=O)C1CCN(C(=O)CCS(=O)(=O)c2ccc3c(c2)n(C)c(=O)c(=O)n3C)CC1	-10.0	10.0	-3.0	-1.7	52.0*
CCC(=O)N1CCN(c2ccc(Cl)cc2NC(=O)c2ccc(N3CCCC3)c([N+](=O)[O-])c2)CC1	76.2*	-76.2	2.1	-0.9	5.6
COc1cccc(CNC(=O)CCCn2nc(C)c3c(C)n(-c4ccc(C)cc4)nc3c2=O)c1OC	23.5	-23.5	-3.6	-0.5	-2.3
COc1ccc(NC(=O)c2cnn(-c3ccccc3)c2C)c(OC)c1	-7.9	7.9	-0.8	.	3.8
COCCCNC(=O)Cn1cnc2sc(C)c(S(=O)(=O)N3CC(C)CC(C)C3)c2c1=O (centres undefined)	-9.8	9.8	1.7	-3.1	-2.2
c1ccc(CNc2c3ccccc3nc3ccccc23)cc1	1.9	-1.9	37.8*	-3.5	-8.1
COc1ccc(Br)cc1/C=N/NC(=O)c1cc(OC)c(OC)c(OC)c1	74.9*	-74.9	-24.9	-2.3	-2.0
COc1ccccc1C(=O)NCCNc1nc2cc(C)cc(C)c2cc1C#N	110.1*	-110.1	-12.9	-2.0	-5.2
CCN(CC)CCNC(=S)Nc1ccc2nc(N3CCN(CC)CC3)cc(C)c2c1	-1.9	1.9	18.4*	1.6	-1.5
CCN(CC)CCCNc1ccc2ncn3c4ccc(O)cc4c(=O)c1c23	-13.5	13.5	37.9*	3.1	-6.4
Cc1ccc(OC(=O)Nc2ccccc2)cc1	7.7	-7.7	3.2	0.3	-0.8
CC(C)NS(=O)(=O)c1ccc(NC(=O)C(C)OC(=O)CCC(=O)c2cccs2)cc1 (centres undefined)	16.0	-16.0	-12.1	-0.6	0.1
NC(=N\N=CCc1ccccc1)/C(N)=N/N=CCc1ccccc1	25.3	-25.3	1.2	-1.0	-12.2
Cc1ccc(NC(=O)c2ccc3ccccc3n2)cc1S(=O)(=O)N1CCOCC1	94.5*	-94.5	-9.2	-2.9	-2.8
O=C(NN=Cc1ccccc1OC(F)F)c1cccc(S(=O)(=O)N2CCCC2)c1	71.9*	-71.9	-16.6	-1.7	.
CC(C)(C)C1CCC(=NNC(=S)Nc2cccnc2)CC1 (centres undefined)	-17.8	17.8	-6.9	-0.1	-1.5
Cc1ccc(NC(=O)c2ccc3c(=O)n4c(nc3c2)CCC4)cc1S(=O)(=O)N(C)C	75.0*	-75.0	-16.0	-5.1	-5.2
COCCNc1ccc([N+](=O)[O-])cc1C(=O)NC1CCCc2ccccc21 (centres undefined)	79.0*	-79.0	-7.6	-0.4	-1.7
CCN(CC)Cc1nc2c(c(=O)[nH]1)C(CC)(CC)Cc1ccccc1-2	14.8	-14.8	-9.9	.	-1.9
O=C1CC(C(=O)Nc2ccc(Cl)cc2)n2ncnc2N1 (centres undefined)	-14.6	14.6	-0.4	-0.8	2.9
CC1C(=O)C(C)C(c2ccc(Br)cc2)NC1c1ccc(Br)cc1 (centres undefined)	-6.4	6.4	-5.5	-1.8	-5.9
CCOC(=O)C1CCCN(C(=O)c2ccc3c(=O)n(Cc4ccccc4OC)c(=S)[nH]c3c2)C1 (centres undefined)	-14.1	14.1	-17.8	-0.9	32.1*

Source: PubChem
